{"data": "Assay results pooled from the literature", "target": "TGF-beta receptor type-1 (TGFBR1, Homo sapiens, UniProt P36897)"}
{"Compound": "CS(=O)(=O)Nc1cccc(-c2csc(NC(=O)CSc3nc4nccnc4c(=O)n3CCc3ccccc3)n2)c1", "observed": "enzyme activity", "action": "inhibitor", "tested at": "10 µM", "measurement": "inhibition", "value": "5%"}
{"Compound": "NS(=O)(=O)c1cc(NC(=O)Cc2ccccc2)ccc1Oc1cccc(Cl)c1", "observed": "cell-free assay", "technique": "competition with immobilised ligand", "tested at": "1 µM", "measurement": "remaining binding", "value": "100%"}
{"Compound": "COc1cc(-c2cc(-c3ccc(N4CCNCC4)cc3)cnc2C)cc(OC)c1OC", "observed": "enzyme activity", "action": "inhibitor", "tested at": "0.1 µM", "measurement": "inhibition", "value": "3%"}
{"Compound": "Fc1ccc(-c2ncn(-c3ccc4ccccc4c3)c2-c2ccncc2)cc1", "observed": "cell-free assay", "technique": "TR-FRET", "tested at": "1 µM", "measurement": "inhibition", "value": "14%"}
{"Compound": "O=C(NS(=O)(=O)c1ccc(NCC2CCOCC2)c([N+](=O)[O-])c1)c1ccc(N2CCN(Cc3ccc(C(F)(F)F)cc3-c3ccc(Cl)cc3)CC2)cc1Oc1cnc2[nH]ccc2c1", "observed": "cell-free assay", "technique": "competition with immobilised ligand", "tested at": "1 µM", "measurement": "remaining binding", "value": "93%"}
{"Compound": "COc1cc(Cl)c(C(=O)N[C@@H](CN[C@H]2CC[C@@H](N)CC2)Cc2ccc(C#N)cc2)cc1-c1ccc(CN[C@H](C)c2ccc(C)cc2)o1", "observed": "enzyme activity", "action": "inhibitor", "tested at": "1 µM", "measurement": "remaining activity", "value": "103%"}
{"Compound": "CC(C)(C)c1nc(-c2cccc(NS(=O)(=O)c3c(F)cccc3F)c2F)c(-c2ccnc(N)n2)s1", "observed": "enzyme activity", "action": "inhibitor", "technique": "radiometric", "tested at": "1 µM", "measurement": "remaining activity", "value": "22%"}
{"Compound": "Cc1ccc(Nc2nccc(N(C)c3ccc4c(C)n(C)nc4c3)n2)cc1S(N)(=O)=O", "observed": "cell-free assay", "tested at": "0.5 µM", "measurement": "remaining signal", "value": "103%"}
{"Compound": "Cc1ccc(NC(=O)c2ccc(C)c(C(F)(F)F)c2)cc1C#Cc1nn(C2CCC(O)CC2)c2ncnc(N)c12 (stereo not shown)", "observed": "cell-free assay", "tested at": "10 µM", "measurement": "remaining signal", "value": "105%"}
{"Compound": "COc1ccc2c(c1)O[C@@H](c1ccc(OC)c(OC)c1)C[C@H]2NC(=O)C1(c2ccc3c(c2)OC(F)(F)O3)CC1", "observed": "cell-free assay", "technique": "competition with immobilised ligand", "tested at": "1 µM", "measurement": "remaining binding", "value": "100%"}
{"Compound": "O=C1NC(=O)c2cc(Nc3ccc(F)cc3)c(Nc3ccc(F)cc3)cc21", "observed": "cell-free assay", "tested at": "0.5 µM", "measurement": "remaining signal", "value": "98.1%"}
{"Compound": "CCCOc1ccc([C@@H]2[C@@H](C(=O)O)[C@H](c3ccc4c(c3)OCO4)CN2CC(=O)Nc2c(CC)cccc2CC)cc1", "observed": "cell-free assay", "technique": "competition with immobilised ligand", "tested at": "1 µM", "measurement": "remaining binding", "value": "64%"}
{"Compound": "Fc1ccc(-c2ncn(-c3ccccc3)c2-c2ccncc2)cc1", "observed": "cell-free assay", "technique": "TR-FRET", "tested at": "1 µM", "measurement": "inhibition", "value": "31%"}
{"Compound": "C=CC(=O)Nc1cc(Nc2nccc(Nc3cc(Cl)c(F)cc3C(C)(C)O)n2)c(OC)cc1N1CC[C@@H](N(C)C)C1", "observed": "enzyme activity", "action": "inhibitor", "tested at": "1 µM", "measurement": "inhibition", "value": "42%"}
{"Compound": "Cc1ccc(C(=O)Nc2ccc(CN3CCN(C)CC3)c(C(F)(F)F)c2)cc1C#Cc1cnc2cccnn12", "observed": "cell-free assay", "tested at": "23.5 nM", "measurement": "remaining signal", "value": "98%"}
{"Compound": "C[C@H](c1cccc(C#N)c1)n1cc(Cl)cc(C(N)=O)c1=N", "observed": "cell-free assay", "technique": "competition with immobilised ligand", "tested at": "1 µM", "measurement": "remaining binding", "value": "100%"}
{"Compound": "Fc1ccc(-c2c(-c3ccncc3)ncn2-c2ccc3ccccc3c2)cc1", "observed": "cell-free assay", "technique": "TR-FRET", "tested at": "1 µM", "measurement": "inhibition", "value": "21%"}
{"Compound": "CCOc1cc(-c2nncn2C)ccc1Nc1ncc2cc(C)nc(NCC(C)(C)C)c2n1", "observed": "cell-free assay", "technique": "TR-FRET", "tested at": "1 µM", "measurement": "inhibition", "value": "≤ 15%"}
{"Compound": "Cc1sc(C(=O)NC2COC2)cc1-n1cc(NC(=O)Nc2c(F)cccc2Cl)cn1", "observed": "enzyme activity", "action": "inhibitor", "tested at": "10 µM", "measurement": "remaining activity", "value": "104%"}
{"Compound": "c1ccc(-c2[nH]ncc2-c2ccnc3ccccc23)nc1", "observed": "cell-free assay", "tested at": "0.5 µM", "measurement": "remaining signal", "value": "41.6%"}
{"Compound": "CC(=O)C1=C(C)N(c2cccc(C(F)(F)F)c2)C(=O)N[C@@H]1c1ccc(C#N)nc1", "observed": "cell-free assay", "technique": "competition with immobilised ligand", "tested at": "1 µM", "measurement": "remaining binding", "value": "99.2%"}
{"Compound": "Fc1ccc(-c2c(-c3ccncc3)ncn2-c2ccc(-c3ccccc3)cc2)cc1", "observed": "cell-free assay", "technique": "TR-FRET", "tested at": "1 µM", "measurement": "inhibition", "value": "21%"}
{"Compound": "CC(C)(O)[C@H]1CC[C@H](Nc2ccc3ncc(-c4cccc(C(F)(F)F)c4)n3n2)CC1", "observed": "enzyme activity", "action": "inhibitor", "tested at": "1 µM", "measurement": "remaining activity", "value": "108%"}
{"Compound": "CCOC(=O)c1cc2cc(-c3cc(C(=O)NCc4ccc(C(=O)O)cc4)nn3C)ccc2[nH]1", "observed": "cell-free assay", "technique": "competition with immobilised ligand", "tested at": "0.1 µM", "measurement": "remaining binding", "value": "100%"}
{"Compound": "N#CCCc1ccc2c(c1)-c1[nH]c3ccc([N+](=O)[O-])cc3c1CC(=O)N2", "observed": "cell-free assay", "tested at": "0.5 µM", "measurement": "remaining signal", "value": "103%"}
{"Compound": "NS(=O)(=O)c1cc(NC(=O)C2(c3ccccc3Cl)CC2)ccc1Oc1cccc(Cl)c1", "observed": "cell-free assay", "technique": "competition with immobilised ligand", "tested at": "1 µM", "measurement": "remaining binding", "value": "82%"}
{"Compound": "O=C1Nc2ccc(Cl)cc2C1=Cc1cc(Cl)c(O)c(Cl)c1", "observed": "cell-free assay", "tested at": "0.5 µM", "measurement": "remaining signal", "value": "102%"}
{"Compound": "Fc1ccc(-c2c(-c3ccncc3)ncn2-c2ccccc2)cc1", "observed": "cell-free assay", "technique": "TR-FRET", "tested at": "1 µM", "measurement": "inhibition", "value": "21%"}
